Source: PMC4127500 (Scientific Reports, 2014)
Converted amounts (≈) assume the structure as drawn.

Assays:
P. aeruginosa 6817 = test: Minimum inhibitory concentration; type: cell-based
In short: (§1)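 Broth microdilution in Mueller Hinton Broth per CLSI. Inoculum was pre-incubated in TSB at 30°C to 0.5 McFarland. Amoxicillin, ampicillin, cefotaxime and gentamicin were tested over 0.5–1024 µg.mL−1, alone or with test compound at 128 µg.mL−1. Each set was repeated three times.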

B. cereus 6591 = test: Minimum inhibitory concentration; type: cell-based
In short: as §1

S. aureus (ATCC33591) = test: Murine non-lethal Staphylococcus aureus infection model; type: in vivo, C57BL/6 mice; conditions: S. aureus infected mice
In short: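 C57BL/6 mice (18–22 g, n = 6/group) got i.p. 100 µL of S. aureus ATCC33591 at 2 × 10^5 CFU.mL−1. After 1 h, penicillin or ampicillin (100 or 200 mg.kg−1) or cefotaxime (35 mg.kg−1) was given i.p. at 12, 24, 48 and 72 h over 7 days. Day-7 blood and peritoneal fluid were serially diluted, plated in triplicate on mannitol salt agar, and counted as CFU.mL−1.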

S. aureus 7314 = test: Minimum inhibitory concentration; type: cell-based
In short: as §1

S. aureus ATCC33591 = test: Minimum inhibitory concentration; type: cell-based
In short: as §1

RAW 264.7 cells = test: MTT cell viability assay; type: cell-based, murine; conditions: RAW 264.7 monocytes; 24 h
In short: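 RAW 264.7 cells kept in DMEM with 4 mM L-glutamine, 10% FCS, 2 mM nonessential amino acids and penicillin/streptomycin at 37°C, 5% CO2. Cells were exposed 24 h to test compound or antibiotics, free or combined. Viability was read by MTT (reagent 5 mg.mL−1 in PBS) in three replicates, as % of PBS (pH 7.4) control; mastoparan-L (1–100 μg.mL−1) was the positive control.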

E. coli (TEM-1) = test: Minimum inhibitory concentration; type: cell-based
In short: as §1

[1] = test system: E. coli 1812446 clinical strain; test: Murine non-lethal Escherichia coli infection model; type: in vivo, C57BL/6 mice; conditions: E. coli infected mice
In short: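 C57BL/6 mice (18–22 g, n = 6/group) got i.p. 200 μl holding 2.5 × 10^8 CFU of E. coli 1812446. One hour later they were treated i.p. with penicillin or ampicillin (100 or 200 mg.kg−1) or gentamicin (10 mg.kg−1), at 12, 24, 48 and 72 h over 7 days. On day 7, blood and peritoneal fluid were serially diluted and plated in triplicate on Mueller Hinton agar at 37°C overnight. Detection limit was 100 CFU.ml−1.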

E. coli 2101123 = test: Minimum inhibitory concentration; type: cell-based
In short: as §1

E. coli 1812446 = test: Minimum inhibitory concentration; type: cell-based
In short: as §1

E. coli 6881 = test: Minimum inhibitory concentration; type: cell-based
In short: as §1

[2] = P. aeruginosa 6817, in the presence of dBLIP1 (128 µg.mL^−1)
[3] = P. aeruginosa 6817, in the presence of dBLIP2 (128 µg.mL^−1)
[4] = B. cereus 6591, in the presence of dBLIP1 (128 µg.mL^−1)
[5] = B. cereus 6591, in the presence of dBLIP2 (128 µg.mL^−1)
[6] = S. aureus 7314, in the presence of dBLIP1 (128 µg.mL^−1)
[7] = S. aureus 7314, in the presence of dBLIP2 (128 µg.mL^−1)
[8] = S. aureus ATCC33591, in the presence of dBLIP1 (128 µg.mL^−1)
[9] = S. aureus ATCC33591, in the presence of dBLIP2 (128 µg.mL^−1)
[10] = Staphylococcus aureus, ATCC33591
[11] = E. coli 2101123, in the presence of dBLIP1 (128 µg.mL^−1)
[12] = E. coli 2101123, in the presence of dBLIP2 (128 µg.mL^−1)
[13] = E. coli 1812446, in the presence of dBLIP1 (128 µg.mL^−1)
[14] = E. coli 1812446, in the presence of dBLIP2 (128 µg.mL^−1)
[15] = E. coli 6881, in the presence of dBLIP1 (128 µg.mL^−1)
[16] = E. coli 6881, in the presence of dBLIP2 (128 µg.mL^−1)
[17] = E. coli (TEM-1), in the presence of dBLIP1 (128 µg.mL^−1)
[18] = E. coli (TEM-1), in the presence of dBLIP2 (128 µg.mL^−1)

Compound | MIC (P. aeruginosa 6817; [2]) [µg/mL] | MIC (P. aeruginosa 6817; [3]) [µg/mL] | MIC (P. aeruginosa 6817; Pseudomonas aeruginosa, 6817) [µg/mL] | MIC (B. cereus 6591; [4]) [µg/mL] | MIC (B. cereus 6591; [5]) [µg/mL] | MIC (B. cereus 6591; Bacillus cereus, 6591) [µg/mL] | MIC (S. aureus 7314; [6]) [µg/mL] | MIC (S. aureus 7314; [7]) [µg/mL] | MIC (S. aureus 7314; Staphylococcus aureus, 7314) [µg/mL] | MIC (S. aureus ATCC33591; [8]) [µg/mL] | MIC (S. aureus ATCC33591; [9]) [µg/mL] | MIC (S. aureus ATCC33591; [10]) [µg/mL] | cytotoxic activity against RAW 264.7 (MTT cell viability) (RAW 264.7 cells) [µg/mL] | MIC (E. coli (TEM-1); Escherichia coli) [µg/mL] | MIC (E. coli 2101123; [11]) [µg/mL] | MIC (E. coli 2101123; [12]) [µg/mL] | MIC (E. coli 2101123; Escherichia coli, 2101123) [µg/mL] | MIC (E. coli 1812446; [13]) [µg/mL] | MIC (E. coli 1812446; [14]) [µg/mL] | MIC (E. coli 1812446; Escherichia coli, 1812446) [µg/mL] | other results
CC1(C)S[C@@H]2[C@H](NC(=O)[C@H](N)c3ccccc3)C(=O)N2[C@H]1C(=O)O [AMP, Ampicillin] | 32 | 32 | 512 (≈ 1470 µM) | 16 | 8 | 256 (≈ 733 µM) | 32 | 32 | 512 (≈ 1470 µM) | 128 | 128 | 512 (≈ 1470 µM) | 200 | 1020 (≈ 2930 µM) | 256 | 256 | > 512 | 512 | 512 | > 512 | CFU, antibiotic alone (S. aureus (ATCC33591); 200 mg.kg^−1 i.p.): CFUs were slightly reduced; CFU, antibiotic alone ([1]; 100 mg.kg^−1 i.p.): did not cause any bactericidal effect; CFU, antibiotic alone ([1]; 200 mg.kg^−1 i.p.): a lower reduction in CFU; MIC (E. coli 6881; [15]): 32 µg/mL; MIC (E. coli 6881; [16]): 32 µg/mL; MIC (E. coli 6881; Escherichia coli, 6881): 128 µg/mL (≈ 366 µM)
CC1(C)S[C@@H]2[C@H](NC(=O)[C@H](N)c3ccc(O)cc3)C(=O)N2[C@H]1C(=O)O [AMX, Amoxicillin] | 32 | 16 | 512 (≈ 1400 µM) | 8 | 8 | 256 (≈ 701 µM) | 32 | 16 | 512 (≈ 1400 µM) | 32 | 32 | 512 (≈ 1400 µM) |  | 128 (≈ 350 µM) | 8 | 8 | 256 (≈ 701 µM) | 16 | 16 | 256 (≈ 701 µM) | MIC (E. coli 6881; [15]): 32 µg/mL; MIC (E. coli 6881; [16]): 16 µg/mL; MIC (E. coli 6881; Escherichia coli, 6881): 128 µg/mL (≈ 350 µM)
CO/N=C(\C(=O)N[C@@H]1C(=O)N2C(C(=O)O)=C(COC(C)=O)CS[C@H]12)c1csc(N)n1 [CTX, Cefotaxime] | 8 | 8 | 64 (≈ 141 µM) | 8 | 8 | 64 (≈ 141 µM) | 8 | 8 | 128 (≈ 281 µM) | 8 | 8 | 128 (≈ 281 µM) |  | 32 (≈ 70.3 µM) | 8 | 8 | 128 (≈ 281 µM) | 16 | 16 | 256 (≈ 562 µM) | CFU, antibiotic alone (S. aureus (ATCC33591); cefotaxime 35 mg.kg^−1 i.p.): efficient reduction in CFU; MIC (E. coli (TEM-1); [17]): 4 µg/mL; MIC (E. coli (TEM-1); [18]): 4 µg/mL; MIC (E. coli 6881; [15]): 8 µg/mL; MIC (E. coli 6881; [16]): 8 µg/mL; MIC (E. coli 6881; Escherichia coli, 6881): 64 µg/mL (≈ 141 µM)
CNC(C)C1CCC(N)C(OC2C(N)CC(N)C(OC3OCC(C)(O)C(NC)C3O)C2O)O1 (centres unmarked) [GEN, Gentamicin] | 8 | 8 | 32 (≈ 67 µM) | 4 | 4 | 32 (≈ 67 µM) | 8 | 8 | 64 (≈ 134 µM) | 8 | 8 | 64 (≈ 134 µM) | 150 | 32 (≈ 67 µM) | 128 | 128 | 256 (≈ 536 µM) | 128 | 128 | 512 (≈ 1070 µM) | MIC (E. coli (TEM-1); [17]): 4 µg/mL; MIC (E. coli (TEM-1); [18]): 4 µg/mL; CFU, antibiotic alone ([1]; gentamicin 10 mg.kg^−1 i.p.): efficient CFU decline; MIC (E. coli 6881; [15]): 4 µg/mL; MIC (E. coli 6881; [16]): 4 µg/mL; MIC (E. coli 6881; Escherichia coli, 6881): 32 µg/mL (≈ 67 µM)
CC1(C)S[C@@H]2[C@H](NC(=O)Cc3ccccc3)C(=O)N2[C@H]1C(=O)O [Penicillin G] |  |  |  |  |  |  |  |  |  |  |  |  | 150 |  |  |  |  |  |  |  | 
Mastoparan-L |  |  |  |  |  |  |  |  |  |  |  |  | 10 |  |  |  |  |  |  |  | 
